Screening results as filed in PubChem.
Mdm2 MdmX PPI – inhibitors of human Mdm2-MdmX association, primary screen, cell-based, luminescence, split luciferase, SaOS-2, uHTS | 3% of 330,000 active | SaOS-2 split-luciferase Mdm2/MdmX complementation | inhibition, % at 8 µM | Protein Mdm4 (Homo sapiens) + E3 ubiquitin-protein ligase Mdm2 (Homo sapiens), … | AID 485346, 2010;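 active = inhibition of at least 50% at 8 µM in the primary screen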
XBP1 UPR activ – activators of adaptive XBP1 UPR arm, primary screen, cell-based, CHO-XBP1 luciferase reporter, luminescence, uHTS; IRE1-XBP1 UPR activation; percent of tunicamycin response, DMSO as zero; activation, % at 20 µM; 0.33% of 330,000 active; AID 463104, 2010;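 active = versus positive control, 20 µM dose yields 30% or more activation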;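 also: 100% = tunicamycin at 10 µg/mL and 0% = DMSO only wells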
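Material: CHO cell line with stable XBP1 luciferase reporter; schedule: 16-18 h cell attachment at 37 °C, then 6 h compound exposure; signal: glow luminescence from Steady-Glo reagent; medium: serum-containing F12 medium, 10% FBS; benchmarks: tunicamycin 10 µg/mL and vehicle-only wells; read-out: percent activation relative to tunicamycin reference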
Granule exo inh – LAMP-1 surface exposure blockers, TALL-104 cells – cell-based, flow cytometry, MLPCN library, primary screen; inhibition, % at 10 µM; TALL-104 LAMP-1 surface exposure; cells stimulated with thapsigargin and PMA; 0.66% of 360,000 active;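 active = inhibition above about 55%, limit read from the data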
CHOP UPR activ – activators of apoptotic CHOP UPR arm, primary screen, cell-based, CHO-CHOP luciferase reporter, luminescence, uHTS | 0.34% of 330,000 active | AID 449763, 2010 | UPR activation; percent of tunicamycin response over DMSO baseline | activation, % at 10 µM;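 active = at 10 µM dose, activation of 40% or more, normalized to positive control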;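 also: 100% = tunicamycin at 10 µg/mL and 0% = DMSO alone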
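System: CHO-CHOP luciferase reporter cell line; amount: 500 cells/well; buffer or medium: F12 medium containing 10% fetal bovine serum; incubation: 6 h compound exposure at 37 °C after overnight seeding; measured by: luciferase luminescence after 10 min with Steady-Glo reagent; evaluation: % reporter activation, DMSO baseline versus tunicamycin full activation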
ABHD5 PLIN5 PPI – ABHD5-PLIN5 interaction inhibitors, primary screen, cell lysate, split luciferase complementation, luminescence; Split G. princeps luciferase complementation, 4 h; 0.78% of 360,000 active; Perilipin-5 (Homo sapiens) + 1-acylglycerol-3-phosphate O-acyltransferase ABHD5 (Homo …; inhibition, % at 4 µM; AID 602281, 2012;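 active = inhibition above the mean inhibition across every tested compound plus 3 SD, cut at about 22% in these data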;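 also: 0% = DMSO only wells and the 100% control is not disclosed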
Mdm2-MdmX conf – Mdm2-MdmX complex disruptors, retested hits, confirmation, luminescence, single concentration; shares compounds with Mdm2 MdmX PPI; Mdm2-MdmX binding, luminescent assay; inhibition, % at 8 µM; 55% of 10,000 active; AID 489028, 2010; in the data active = inhibition above about 40%
Full FLuc ctr – full-length luciferase signal inhibition, confirmation, counter-screen for Mdm2/MdmX interaction inhibitor project, cell-based, single concentration, SaOS-2. shares compounds with Mdm2 MdmX PPI. SaOS-2 full-length luciferase counterscreen, luminescence. inhibition, % at 8 µM. 77% of 6,200 active;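 active = mean inhibition at 8 µM reaching about 37%, which flags the compound as non-specific, limit read from the data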;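 also: p53-null SaOS-2 cells with luciferase driven by a doxycycline-inducible promoter; compound on cells about two nights before reading with doxycycline added after day one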
Active calls of the source: *. A selection: hits, their analogues and other compounds. The true share with any hit is near 4%.

What do the screens show for `CSc1nnc(-c2sc3cc(C(F)(F)F)cnc3c2-c2ccccc2)n1C`?
Mdm2 MdmX PPI: 67*; XBP1 UPR activ: -2; Granule exo inh: -2; CHOP UPR activ: -2; ABHD5 PLIN5 PPI: 4; Mdm2-MdmX conf: 48*; Full FLuc ctr: 50*

What do the screens show for `Cc1c(CCOC(=O)CC23CC4CC(CC(C)(C4)C2)C3)sc[n+]1CC(=O)c1ccccc1`?
Mdm2 MdmX PPI: 54*; XBP1 UPR activ: -2; Granule exo inh: 97*; CHOP UPR activ: -1; ABHD5 PLIN5 PPI: 14; Mdm2-MdmX conf: 14

Results for CC(C)C[C@@H](C(=O)NC1CCN(Cc2ccccc2)CC1)N1C(=O)N2CCc3c([nH]c4ccccc34)[C@@]2(C)C1=O ?
Mdm2 MdmX PPI: 60*; XBP1 UPR activ: -1; Granule exo inh: 26; CHOP UPR activ: 1; ABHD5 PLIN5 PPI: 4; Mdm2-MdmX conf: 46*; Full FLuc ctr: 58*

Results for CCOC(=O)CNC(=O)c1sc(NC(=O)/C=C/c2ccccc2)nc1C ?
Mdm2 MdmX PPI: 69*; XBP1 UPR activ: -1; Granule exo inh: 4; CHOP UPR activ: 4; ABHD5 PLIN5 PPI: -2; Mdm2-MdmX conf: 12

Results for CCOc1ccc(N2CSC3=C(C#N)C(c4ccco4)CC(=O)N3C2)cc1 (configuration not stated) ?
Mdm2 MdmX PPI: -8; XBP1 UPR activ: -2; Granule exo inh: 0; CHOP UPR activ: 2; ABHD5 PLIN5 PPI: -6

Results for C=CCn1c(CNc2ccc(C)cc2)nnc1SCC(=O)N/N=C/c1ccc(O)cc1O ?
Mdm2 MdmX PPI: 57*; XBP1 UPR activ: 0; Granule exo inh: 3; CHOP UPR activ: -1; ABHD5 PLIN5 PPI: 3; Mdm2-MdmX conf: 56*; Full FLuc ctr: 36

How did Cc1c(NC(=O)CSc2nnc3c4ccccc4n(CCc4ccccc4)c3n2)c(=O)n(-c2ccccc2)n1C do in these assays?
Mdm2 MdmX PPI: 100*; XBP1 UPR activ: -6; Granule exo inh: 1; CHOP UPR activ: -4; ABHD5 PLIN5 PPI: 10; Mdm2-MdmX conf: 90*; Full FLuc ctr: 52*

What do the screens show for `CCC(C)C(=O)Nc1nc(C)c(-c2csc(Nc3ccccc3OC)n2)s1` (configuration not stated)?
Mdm2 MdmX PPI: 36; XBP1 UPR activ: -1; Granule exo inh: -3; CHOP UPR activ: 1; ABHD5 PLIN5 PPI: -25

How did O=C(NCCNc1ccnc2cc(Cl)ccc12)c1ccccc1F do in these assays?
Mdm2 MdmX PPI: 12; XBP1 UPR activ: -2; Granule exo inh: 1; CHOP UPR activ: 4; ABHD5 PLIN5 PPI: 2

Results for CC(C)(C)n1nnnc1CN(Cc1ccc(F)cc1)Cc1ccco1 ?
Mdm2 MdmX PPI: -9; XBP1 UPR activ: -1; Granule exo inh: 0; CHOP UPR activ: -1; ABHD5 PLIN5 PPI: -3

Results for COc1cc2c(ccc3cc(OC)c(OC)c(O)c32)cc1O ?
Mdm2 MdmX PPI: 74*; XBP1 UPR activ: -4; Granule exo inh: 5; CHOP UPR activ: -1; ABHD5 PLIN5 PPI: 2; Mdm2-MdmX conf: 38; Full FLuc ctr: 31

Results for Cc1ccccc1OCCc1c(C)[nH]c(=S)[nH]c1=O ?
Mdm2 MdmX PPI: 55*; XBP1 UPR activ: 10; Granule exo inh: 1; CHOP UPR activ: 5; ABHD5 PLIN5 PPI: -4; Mdm2-MdmX conf: 62*; Full FLuc ctr: 56*

What do the screens show for `COc1cc2c(cc1OC)C(c1cccc(Br)c1)NC(=O)C2` (configuration not stated)?
Mdm2 MdmX PPI: 15; XBP1 UPR activ: -3; Granule exo inh: -8; CHOP UPR activ: 3; ABHD5 PLIN5 PPI: 12

Results for Cn1nnnc1SCc1nc2scc(-c3ccccc3)c2c(=O)[nH]1 ?
Mdm2 MdmX PPI: 23; XBP1 UPR activ: 1; Granule exo inh: -3; CHOP UPR activ: 2; ABHD5 PLIN5 PPI: -8
